What was measured:
[1] = system: sigma receptors; settings: cited from earlier work
[2] = pilot intravenous pharmacokinetic study in rats; format: in vivo; settings: male, Sprague-Dawley, rat, plasma, 5 mg/kg
Summary of the method: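 Six male Sprague-Dawley rats (180–200 g) with right jugular vein cannulas, fasted 12 h before and 4 h after dosing. Single 5 mg/kg i.v. bolus in saline (0.2 µm filtered) via cannula, flushed with heparinized saline. Plasma from centrifuged blood (10,000 × g, 20 min, 4 °C) held at −20 °C. Chloroform extraction with aripiprazole internal standard. HILIC UPLC/MS in SIR mode (m/z 390; IS 448). Mean ± SD, n = 6.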

[3] = stability of CM156 in rat plasma QC samples under various storage conditions; format: in vitro ADME; settings: for stability in rat plasma: 10, 400 and 3000 ng/mL
Summary of the method: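 Blank rat plasma was spiked to QC levels of 10, 400 and 3000 ng/mL, six replicates each. Conditions were three freeze–thaw cycles (−20 °C 24 h, thaw at room temperature, refreeze 12–24 h), room temperature for 12 h, −20 °C for 1 month, and autosampler reinjection after 24 h at 25 °C. Samples were chloroform-extracted with aripiprazole internal standard, analysed by UPLC/MS, and compared with fresh QCs.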

[4] = stability of stock solutions; format: physicochemical
[5] = system: sigma-1 receptors; settings: sigma-1 and sigma-2 in the nanomolar and subnanomolar range; cited from earlier work
[6] = system: sigma-2 receptors; settings: sigma-1 and sigma-2 in the nanomolar and subnanomolar range; cited from earlier work
[7] = system: cocaine induced behaviors; settings: cited from earlier work
[8] = system: effects of cocaine; settings: cited from earlier work
[9] = rat plasma, long term for 30 days (−20 °C), spiked 10 ng/mL
[10] = rat plasma, long term for 30 days (−20 °C), spiked 400 ng/mL
[11] = rat plasma, short term for 12 h (25 °C), spiked 10 ng/mL
[12] = rat plasma, short term for 12 h (25 °C), spiked 400 ng/mL
[13] = rat plasma, three freeze thaw cycles, spiked 400 ng/mL
[14] = rat plasma, three freeze thaw cycles, spiked 3000 ng/mL
[15] = reconstituted samples, auto sampler for 24 h (25 °C), spiked 10 ng/mL
[16] = reconstituted samples, auto sampler for 24 h (25 °C), spiked 400 ng/mL
[17] = reconstituted samples, auto sampler for 24 h (25 °C), spiked 3000 ng/mL

For `COC(=O)[C@H]1[C@@H](OC(=O)c2ccccc2)C[C@@H]2CC[C@H]1N2C` [cocaine], which “affinity for sigma receptors” value [1] is on record?
The value was “about 2 µm”.

With `S=c1sc2ccccc2n1CCCCN1CCN(C2CCCCC2)CC1` [CM156, 3-(4-(4-cyclohexylpiperazin-1-yl)butyl)benzo[d]thiazole-2(3H)-thione] as the molecule, how does the AUC(0-inf) [2] read?
Its AUC(0-inf) is 802 ng·h/mL.

What about the Cmax [2] of the same molecule?
Its Cmax is 1300 ± 200 ng/mL.

And the MRT [2]?
Its MRT is 1.5 h.

And the Vd [2]?
Its Vd is 9.6 ± 1.4 L/kg.

And the clearance [2]?
The clearance was 103 mL/min/kg.

And the half-life ([2]; Elimination half-life (t1/2), rats, single intravenous dose of 5 mg/kg, n = 6, mean ± SD)?
The half-life was 1.1 ± 0.4 h.

And the “stability in rat plasma” value ([3]; during three freeze/thaw cycles)?
The value was “stable”.

What about the Measured concentration [3, 9] of the same molecule?
The Measured concentration was 11.2 ± 0.9 ng/mL.

What about the “RE (relative error)” value [3, 9] of the same molecule?
The value was 12.8%.

And the Measured concentration [3, 10]?
The Measured concentration was 394.8 ± 17.8 ng/mL.

What about the “RE (relative error)” value [3, 10] of the same molecule?
Its value is −1.3%.

What about the Measured concentration ([3]; rat plasma, long term for 30 days (−20 °C), spiked 3000 ng/mL) of the same molecule?
The Measured concentration was 2879.4 ± 243.1 ng/mL.

And the Measured concentration [3, 11]?
Its Measured concentration is 8.6 ± 0.7 ng/mL.

And the “RE (relative error)” value [3, 11]?
The value was −12.3%.

What about the Measured concentration [3, 12] of the same molecule?
The Measured concentration was 403.6 ± 9.2 ng/mL.

And the “RE (relative error)” value [3, 12]?
The value was 2.3%.

What about the Measured concentration ([3]; rat plasma, short term for 12 h (25 °C), spiked 3000 ng/mL) of the same molecule?
The Measured concentration was 2879.4 ± 145.2 ng/mL.

And the Measured concentration ([3]; rat plasma, three freeze thaw cycles, spiked 10 ng/mL)?
Its Measured concentration is 9.2 ± 1.1 ng/mL.

What about the Measured concentration [3, 13] of the same molecule?
The Measured concentration was 406.4 ± 8.8 ng/mL.

What about the “RE (relative error)” value [3, 13] of the same molecule?
The value was 1.6%.

And the Measured concentration [3, 14]?
Its Measured concentration is 2879.4 ± 209.8 ng/mL.

And the “RE (relative error)” value [3, 14]?
The value was −4.0%.

What about the Measured concentration [3, 15] of the same molecule?
Its Measured concentration is 10.0 ± 0.2 ng/mL.

What about the “RE (relative error)” value [3, 15] of the same molecule?
Its value is 2.2%.

And the Measured concentration [3, 16]?
The Measured concentration was 404.4 ± 4.7 ng/mL.

And the “RE (relative error)” value [3, 16]?
Its value is 1.1%.

What about the Measured concentration [3, 17] of the same molecule?
The Measured concentration was 2901.1 ± 59.2 ng/mL.

And the “RE (relative error)” value [3, 17]?
The value was −3.3%.

And the “stability in rat plasma” value ([3]; stored at room temperature for 12 h)?
Its value is “stable”.

And the “stability in rat plasma” value ([3]; stored at −20 °C for 1 month)?
The value was “stable”.

What about the “stability in reconstituted samples” value ([3]; stored for 24 h in the autosampler at 25 °C) of the same molecule?
The value was “stable”.

And the stock solution stability ([4]; one week at −20 °C)?
Its stock solution stability is “stable”.

What about the “time stock solution is stable” value ([4]; room temperature) of the same molecule?
Its value is “at least 6 h”.

What about the “affinity for sigma-1 receptors” value [5] of the same molecule?
The value was “high affinity”.

And the “affinity for sigma-2 receptors” value [6]?
The value was “high affinity”.

And the “cocaine induced place conditioning behaviors” value [7]?
Its value is “significantly attenuate”.

What about the “expression of cocaine induced behavioral sensitization” value [7] of the same molecule?
The value was “significantly attenuate”.

Which convulsions of cocaine [8] does the source give for `CN(CCc1ccc(Cl)c(Cl)c1)CCN1CCCC1` [BD 1008] here?
The convulsions of cocaine was “attenuation”.

And the “locomotor stimulant effects of cocaine” value [8]?
Its value is “blockade”.

And the “rewarding effects of cocaine” value [8]?
Its value is “attenuation”.

Source: article PMC3992999 (Journal of chromatography. B, Analytical technologies in …, 2011)
